MEKK2 mut-MEK5 = signal of MEK5 binding to mutant human MEKK2 PB1 domain; bead flow cytometry, Alexa488-MEK5 binding to MEKK2 mutant; percent response, % at 10 µM; AID 1530; 290,000 tested, 0.35% active; in the data active = percent response above about 24%, passing the limit was not always enough
GSK3 alpha inh = blocks human GSK-3 alpha kinase; 320,000 tested, 0.1% active; ADP-Glo luminescence, 60 min; P49840; inhibition, % at 10 µM; AID 2650;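 active = more than half of replicates show inhibition above 20%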;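 also: GST-tagged GSK-3 alpha with peptide substrate and 25 µM ATP; 0% = DMSO neutral wells and 100% = GW8510 positive control wells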
Target sequence (P49840 whole entry, looked up): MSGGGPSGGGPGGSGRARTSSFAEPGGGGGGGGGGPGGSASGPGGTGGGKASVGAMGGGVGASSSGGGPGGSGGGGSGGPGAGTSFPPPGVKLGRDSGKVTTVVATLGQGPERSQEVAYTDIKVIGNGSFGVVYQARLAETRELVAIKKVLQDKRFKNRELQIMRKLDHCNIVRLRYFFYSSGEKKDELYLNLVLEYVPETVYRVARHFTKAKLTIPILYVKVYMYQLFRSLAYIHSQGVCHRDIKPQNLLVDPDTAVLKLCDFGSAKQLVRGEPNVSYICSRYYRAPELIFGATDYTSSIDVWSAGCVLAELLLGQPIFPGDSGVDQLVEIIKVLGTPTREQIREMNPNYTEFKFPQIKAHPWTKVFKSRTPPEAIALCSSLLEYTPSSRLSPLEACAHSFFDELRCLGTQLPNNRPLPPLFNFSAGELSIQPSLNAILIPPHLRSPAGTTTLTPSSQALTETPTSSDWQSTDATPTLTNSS
MEKK2 WT-MEK5 = raises or lowers MEK5 binding to wildtype human MEKK2 PB1 domain. Q9Y2U5. bead flow cytometry, Alexa488-MEK5 binding to MEKK2 WT; actives lie on both sides. binding response (% of control), % at 10 µM. 290,000 tested, 1.1% active. AID 1531; in the data active = binding response below about 67% or above about 130%
MEKK3 PB1 HTS = MEKK3-MEK5 PB1 interaction, increase or decrease; Q99759; bead-based flow cytometry, Alexa488-MEK5 binding to MEKK3; actives lie on both sides; 0 = blocked by unlabeled MEK5, 100 = vehicle; binding response (% of control), % at 10 µM; 290,000 tested, 1.4% active; AID 1529;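 active = binding response more than 3 SD above or below the average of its plate-row segment, actives on both sides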;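 also: Alexa488 bead fluorescence after subtracting the streptavidin-only scavenger bead signal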
GSK3B inh = inhibitors of human GSK3beta kinase; GST-GSK3beta kinase, ADP-Glo luminescence, 60 min; active compounds read low; activity score (negative = inhibition), % at 10 µM; 300,000 tested, 0.038% active; AID 2097;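 active = more than half of replicate wells score below -50%, meaning over 50% inhibition versus plate controls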;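 also: 0% = median DMSO wells and -100% = median GW8510 positive control wells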
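Test system – GST-tagged human GSK3beta kinase, cell-free · Incubation – 60 min enzyme reaction, room temperature · Signal – ADP-Glo luminescence · Also added – peptide substrate and ATP at 25 µM · Controls – DMSO neutral wells and GW8510 at 20 µM as positive · Buffer or medium – Tris/MgCl2 kinase buffer · Measure – Luminescence-derived activity versus plate DMSO and GW8510 wells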
STK33 kinase inh = inhibitors of human STK33 kinase; Q9BYT3; purified STK33, MBP phosphorylation, ADP-Glo luminescence; inhibition, % at 10 µM; 320,000 tested, 0.073% active; AID 2661;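 active = inhibition at or above 25%, using the most active replicate where run in duplicate; inactive = inhibition below 25%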
* = called active by the depositor; u = inconclusive; x = no result shown; [ ] = another dose, or the depositor's remark. This is a sample that favours compounds with a hit; in the whole collection about 2.1% have one here.

SMILES | MEKK2 mut-MEK5 | GSK3 alpha inh | MEKK2 WT-MEK5 | MEKK3 PB1 HTS | GSK3B inh | STK33 kinase inh
O=C(COc1ccc2c(-c3ccccc3)cc(=O)oc2c1)NCc1cccs1 | 5 | -2 | 4.0* | 93 | -4 | 1
Cc1cccc(C(=O)Nc2ccc(C)c(OC(=O)c3cccc(C)c3)c2)c1 | -26 | x | -2.0*[inhibitor] | 2.0*[inhibitor] | x | x
COc1ccccc1CSc1nc2c(c(=O)n(C)c(=O)n2C)n1C | -1 | x | 99 | 101 | -3 | x
CC1=CC(C)(C)n2c(O)c(N=NC(N)=S)c3cccc1c32 | 0 | -1 | 108 | 146* | -2 | 0
CN(C)CCN(C(=O)c1ccc2ccccc2c1)c1nc2ccc(Br)cc2s1 | 12 | -2 | 144* | 106 | -1 | -1
COc1ccc(-c2n(CC(=O)OC3CC(C)CCC3C(C)C)c3ccccc3[n+]2C)cc1 (stereo not given) | 21 | x | 136 | 109 | 0 | x
COc1ccc(NC(=S)N2CCc3ccccc3C2)cc1OC | -7 | 0 | 94 | 86 | 4 | 0
CCN(CC)c1ccc(C=NCCNS(=O)(=O)c2ccc(C)cc2)cc1 | 7 | -2 | -6.0* | 98 | 3 | 0
COc1cc(CC(=O)Nc2ccc(S(=O)(=O)NC3=NCCCCC3)cc2)cc(OC)c1OC | -1 | -1 | 101 | 103 | 2 | -2
Cc1nsc2c1ccc1ccccc12 | -16 | -4 | 89 | 102 | 3 | -1
O=C(NCCN1CCOCC1)c1cc2sccc2n1Cc1ccc(Cl)cc1 | 11 | x | 127 | 109 | 7 | x
CCn1c(SCC(=O)OC)nc2sc3c(c2c1=O)CCC3 | 2 | 1 | 101 | 98 | -1 | -2
Cc1ccnc(NC(=O)CCC(=O)N(CC(=O)NCc2ccccc2)Cc2cccs2)c1 | -1 | 51* | 100 | 96 | -23 | 0
CCS(=O)(=O)Nc1ccc(C2=NN(S(=O)(=O)CC)C(c3cccs3)C2)cc1 (stereo not given) | -32 | 4 | x | 7.0*[inhibitor] | 0 | -1
C[C@@H](C(=O)N1CCN(C(=O)OC(C)(C)C)CC1)n1cc(-c2cn([C@@H](C)C(=O)N3CCN(C(=O)OC(C)(C)C)CC3)nn2)nn1 | 4 | x | 4.0* | 89 | 2 | x
COC(=O)c1cn(C(=O)c2cccc(Br)c2)c2ccccc12 | 3 | -2 | 107 | 106 | 3 | 0
Cc1nnc(N2CCOCC2)c2nn(-c3cccc(Cl)c3)c(C)c12 | 85* | -1 | 80 | 122 | -2 | -1
COc1ccc(C(CNC(=O)c2ccc(OCc3c(C)noc3C)cc2)N2CCCC2)cc1 (stereo not given) | x | -4 | x | x | x | 1
Cc1ccccc1OCC(O)CN1CCC(C)CC1 (stereo not given) | -47 | -5 | 0.0*[inhibitor] | 1.0*[inhibitor] | 1 | 2
Cc1ccc2nc(N(CCCN(C)C)C(=O)c3ccc(S(=O)(=O)N4CCCCCC4)cc3)sc2c1 | 28* | 3 | 171* | 108 | -3 | 0
CCN(Cc1ccccc1)S(=O)(=O)c1ccc(C(=O)N(CCCN(C)C)c2nc3cc(C)cc(C)c3s2)cc1 | x | -2 | x | x | 5 | -1
CN(c1ccccc1)S(=O)(=O)c1cccc(NC(=O)CN2CCCc3ccccc32)c1 | -1 | 1 | 98 | 99 | -2 | 0
O=C(CSc1nnc(Cc2cc(=O)[nH]c(=O)[nH]2)n1-c1ccc(Cl)cc1)NCC1CCCO1 (stereo not given) | 17 | -1 | 8.0* | 101 | x | 0
CC1=C(C(=O)O)N2C(=O)C(NC(=O)c3nn(C)cc3[N+](=O)[O-])C2SC1 (stereo not given) | 139* | -2 | u | u | 3 | -5
CC(=O)N(C)C1=C(N2CCOCC2)C(=O)c2ccccc2C1=O | -5 | 4 | 90 | 90 | 1 | 0
SMILES | MEKK2 mut-MEK5 | GSK3 alpha inh | MEKK2 WT-MEK5 | MEKK3 PB1 HTS | GSK3B inh | STK33 kinase inh
COc1ccc(C(=O)NCc2nnc(SCC(=O)NO)n2Cc2ccccc2)cc1 | 1 | -1 | 99 | 99 | 3 | 1
NNC(=O)CS(=O)(=O)CS(=O)(=O)CC(=O)NN | x | 2 | x | x | 2 | -2
Cc1ccc(Cc2c(C)nc3nc(SCC(=O)NCCCN4CCCC4)nn3c2C)cc1 | 21 | 4 | 147* | 109 | 0 | 5
CS(=O)(=O)Nc1cccc(C2=NN(S(C)(=O)=O)C(c3ccc4c(c3)OCO4)C2)c1 (stereo not given) | 29 | -1 | 26* | 111 | 0 | -6
O=S(=O)(c1ccccc1)N1N=C(c2ccccc2)CC1c1ccco1 (stereo not given) | -11 | 1 | 87 | 93 | -1 | -1
CC(C)OCCCN1C(=O)c2[nH]nc(-c3ccccc3O)c2C1c1cccc(Cl)c1 (stereo not given) | 3 | -2 | 110 | 138* | 2 | 1
O=C(C1CCC(CNS(=O)(=O)c2cccs2)CC1)N1CCN(c2ccc(F)cc2)CC1 (stereo not given) | -20 | -3 | 94 | 77*[inhibitor] | 4 | -1
CCCC(C)NC(=O)C1c2ccccc2Oc2ccccc21 (stereo not given) | 4 | 0 | 109 | 104 | -4 | 0
O=C(CSc1nnc(Cc2cc(=O)[nH]c(=O)[nH]2)n1-c1ccccc1)NCC1CCCO1 (stereo not given) | 2 | -2 | 97 | 104 | -6 | -1
COc1ccc(NC(=O)CN2CCC(NC(=O)C3CCCCC3)CC2)cc1 | 3 | -2 | 106 | 105 | 1 | -1
COc1cccc(C2CC(c3cccs3)=NN2S(C)(=O)=O)c1 (stereo not given) | 19 | -2 | 3.0* | 100 | 1 | -1
CCN(CC)S(=O)(=O)c1ccc(OC)c(NC(=O)C2CC(=O)N(c3ccc4c(c3)OCCO4)C2)c1 (stereo not given) | -21 | 0 | -2.0*[inhibitor] | 0.0*[inhibitor] | 1 | -2
COc1cccc(C2=NOC(C(=O)NCc3ccc(F)cc3)C2)c1 (stereo not given) | x | -3 | x | x | 0 | -1
O=c1ccc(NS(=O)(=O)c2ccc(Cl)cc2)cn1Cc1ccc(Cl)c(Cl)c1 | 1 | -2 | 97 | 107 | 2 | -4
COc1cccc(NC(=O)CSc2nc3c(sc4ccccc43)c(=O)n2CCCN2CCCC2)c1 | 21 | 0 | 179* | 110 | 0 | -1
COc1cc(-c2ccc3c(=O)c4ccccc4n(C)c3c2)cc(OC)c1OC | 0 | -2 | 95 | 100 | 2 | 3
CC(=O)c1c(N2CCN(CCO)CC2)nc(=S)n(-c2ccccc2)c1C | 1 | 10 | 103 | 104 | 1 | 0
Oc1ccccc1CN1CCN(C(O)(c2ccccc2)c2ccccc2)CC1 | 7 | -4 | 111 | 104 | 0 | -1
CSc1cccc(CN2CCC(CCC(=O)NC3CC3)CC2)c1 | -1 | -2 | 99 | 96 | -4 | 0
S=C(NCc1ccncc1)Nc1cccc(Cl)c1 | 5 | -1 | 106 | 106 | 3 | -1
CCOC(=O)C1CCN(C(=O)COC(=O)c2ccc3c(c2)C(=O)N(c2ccc(OCC)cc2)C3=O)CC1 | -1 | 1 | 98 | 105 | -1 | 0

Screening data (PubChem)
